Data taken from the EternaBench riboswitch data.

Tested on: MS2 coat protein
Assay: apparent Kd, MS2 coat protein; higher = weaker binding; RNA-MaP array; FMN 200 µM where present
How it was run: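 The titrant was SNAP-549-labelled MS2 coat protein, run from 0.7 or 1.5 nM in doubling steps to 3 µM. It was applied to designs transcribed by stalled E. coli RNA polymerase on Illumina sequencing-chip clusters, without ligand first and then with constant ligand, in 100 mM Tris-HCl pH 7.5, 80 mM KCl, 4 mM MgCl2, BSA, DTT, yeast tRNA and Tween-20. The apparent Kd is the median of filtered per-cluster binding-curve fits, with green signal normalised to red-channel RNA signal and control-cluster median Fmax.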

[1] = designed as: ON switch for flavin mononucleotide, no ligand
[2] = ligand present: flavin mononucleotide, designed as: ON switch for flavin mononucleotide
[3] = designed as: OFF switch for flavin mononucleotide, no ligand
[4] = ligand present: flavin mononucleotide, designed as: OFF switch for flavin mononucleotide

GUGGUCAGACAUGAGGAUCACCCAUGUGGAAUAAAUAAGGGACAGGAUAUUUAAUAUAGGAUAUAGAAGAAGGGUUGGUUGGUG
apparent Kd [1]: 106 nM | apparent Kd [2]: 138 nM

GUGGUUGUCGUAGGAUAUGUAGGAUAUUCCUACAUGAGGAUCACCCAUGUUCGCAUGGAAGAAGGACAGAAGGACGAUGACCAU
apparent Kd [1]: 1020 nM | apparent Kd [2]: 10.7 nM

GUGUACAGAGGAUAUACAGGAGCAUGGAAACAUGCAACCUCACAUGAGGAUCACCCAUGUAGAAGGCUGUACAC
apparent Kd [3]: 154 nM | apparent Kd [4]: 81.3 nM

GUGUACAGAGGAUAUACAGGAGCUAGGAAACUAGCAACUUCACAUGAGGAUCACCCAUGUAGAAGGCUGUACAC
apparent Kd [3]: 15.3 nM | apparent Kd [4]: 49.7 nM

GUGUACAGAGGAUAUACUGGAGCAUGGAAACAUGCAACUUCACAUGAGGAUCACCCAUGUAGAAGGCUGUACAC
apparent Kd [3]: 17.6 nM | apparent Kd [4]: 68.4 nM

GUGUACAGAGGAUAUAUAUGAGCAUGGAAACAUGCAACUUCACAUGAGGAUCACCCAUGUAGAAGGCUGUACAC
apparent Kd [3]: 14.2 nM | apparent Kd [4]: 14.3 nM

GUGUACAGAGGAUAUAUAUGGGCAUGGAAACAUGCAACUUCACAUGAGGAUCACCCAUGUAGAAGGCUGUACAC
apparent Kd [3]: 27.3 nM | apparent Kd [4]: 182 nM

GUGUACGGAGGAUAUAUGUGGGCAGCAUACGCUGCAGCUUCACAUGAGGAUCACCCAUGUAGAAGGCUGUACAC
apparent Kd [3]: 28.7 nM | apparent Kd [4]: 169 nM

GUGUACGGAGGAUAUGCUGGAAUCUAGCGAAGCUAGGUUCCACAUGAGGAUCACCCAUGUAGAAGGCUGUACAC
apparent Kd [3]: 24.8 nM | apparent Kd [4]: 14.2 nM

GUUAUAAAGGUAGGAUAUAGUAUUAUAAUUAAAUUAGAAGGAUCUCACAUGAGGAUCACCCAUGUAAGAGGAUCACCCAUGUAG
apparent Kd [3]: 20.7 nM | apparent Kd [4]: 15.9 nM

GUUAUGUCAGGAUAUGCUUAUGAUGAGUGCUCAGACAUGAUGCAGAAGGGACAUGAGGAUCACCCAUGUACUGA
apparent Kd [3]: 25.4 nM | apparent Kd [4]: 63.9 nM

GUUAUUUAUGUAGGAUAUGCGAGGCGAGCCUAAGCAGAAGGACAUGAGGAUCACCCAUGUAUUGCGGUUUGCGUUCAGAUCGCU
apparent Kd [3]: 21.1 nM | apparent Kd [4]: 37.8 nM

GUUGUGUGAGGAUAUGCCUGGCCGUGUGGCCGGAUUGGGUGGCAGAAGGUACAUGAGGAUCACCCAUGUACGGG
apparent Kd [3]: 90.6 nM | apparent Kd [4]: 70 nM

GUUGUUACUGAGGAUAUUAUUUUAUUCGAUUGAUAAGAAGGCAGUACAUGAGGAUCACCCAUGUGGGUAGUUUG
apparent Kd [3]: 355 nM | apparent Kd [4]: 586 nM

GUUGUUUCUGAGGAUAUUAUUUUAUUCGAUUGAUAAGAAGGCAGUACAUGAGGAUCACCCAUGUGGGUUGUUUG
apparent Kd [3]: 60.6 nM | apparent Kd [4]: 122 nM

GUUGUUUCUGAGGAUAUUAUUUUUUUCGAUUGAUAAGAAGGCAGUACAUGAGGAUCACCCAUGUGGGUUGUCUG
apparent Kd [3]: 37.2 nM | apparent Kd [4]: 150 nM

GUUUACGCAUGAGGAUAUGCUCGCAUUUCAAGAGCAGAAGGUAUGUCUUUAGACAUGAGGAUCACCCAUGUAUUUAUCAUUGUA
apparent Kd [1]: 187 nM | apparent Kd [2]: 29.9 nM

GUUUACGCGGAAGGAUAUACAUUUGACAUCUUGAUGCGCGCAAUACUCACAUGAGGAUCACCCAUGUAGAAGGUCUGCGAAAGA
apparent Kd [3]: 15.1 nM | apparent Kd [4]: 24.9 nM

GUUUAGUGAGGAUAUGUGGCAUCGAUCGAGCGCGGUCGGCUACAGAAGGCACAUGAGGAUCACCCAUGUUUCUC
apparent Kd [3]: 39.5 nM | apparent Kd [4]: 413 nM

GUUUAGUGAGGAUAUGUGGCUUCGAUCGUGAGAUCGAGGCUACAGAAGGCACAUGAGGAUCACCCAUGUUCCUU
apparent Kd [3]: 14.4 nM | apparent Kd [4]: 51.6 nM

GUUUCCAGAGGAUAUGCGAGGGUGUACCUCUAACAGCUCAAACAUGAGGAUCACCCAUGUAGAAGGCUGAUCAU
apparent Kd [3]: 19.8 nM | apparent Kd [4]: 18.2 nM

GUUUCGGGAGGAUAUGCGUGGAUUGUUCUCGUAUGGUGUCUACAUGAGGAUCACCCAUGUAGAAGGUCUGGAGC
apparent Kd [3]: 18 nM | apparent Kd [4]: 38.6 nM

GUUUUCACAUGAGGAUAUGCUCGCAUUUCAAGAGCAGAAGGUAUGUCUUUAGACAUGAGGAUCACCCAUGUAUUUAUCAUUGAA
apparent Kd [1]: 91.1 nM | apparent Kd [2]: 28.4 nM

GUUUUUCCUCAUGUACAUGAGGAACAUGAGGAUCACCCAUGUAGAAGGAAUUCCCUUAAAUUAAGUUAGGAUAUACAUAUAUUU
apparent Kd [3]: 107 nM | apparent Kd [4]: 77.4 nM

GUUUUUUGUCAUGUACAUGAGGAACAUGAGGAUCACCCAUGUAGAAGGAAUUUUUUUAAGUUUAGUUAGGAUAUACAUAUAUUA
apparent Kd [3]: 49 nM | apparent Kd [4]: 24.7 nM

UAAAAGACUAGCAACUAUCUCCACAUGAGGAUCACCCAUGUCUAGGAUAUGAGCAGCAAAGCUGCUUAGAAGGAGACGCUAGUC
apparent Kd [3]: 6.67 nM | apparent Kd [4]: 6.88 nM

UAAAAGACUAGCAUUCUAAAGAUCACAUGAGGAUCACCCAUGUAGGAUAUGAGCAGAAAAUCUGCUCAGAAGGACAUGCUAGUC
apparent Kd [3]: 5.51 nM | apparent Kd [4]: 6.02 nM

UAAAGUGUGGAGGAUAUGGACCGCGCUAGUGGUCCAGAAGGUCAAACAUGAGGAUCACCCAUGUCCCGUGAUUA
apparent Kd [3]: 54.5 nM | apparent Kd [4]: 67.7 nM

UAAAUAAGUGUGAGGAUAUGCUGGUCCUUGGAUCAGCAGAAGGCACAUGAGGAUCACCCAUGUAAUAUAUUUAU
apparent Kd [3]: 85.2 nM | apparent Kd [4]: 316 nM

UAAAUACAUGAGGAUCACCCAUGUCAGGAUAUAUUACGCCCGCCAAGCGAGCGCGUCUAUAGAAGGGACGGUGA
apparent Kd [3]: 33.3 nM | apparent Kd [4]: 33.2 nM

UAAAUACAUGAGGAUCACCCAUGUGAGGAUAUCCGAUGAUUCGGAGAAAGGACCCGUUGGAGAAGGCAUAGGGC
apparent Kd [3]: 27.1 nM | apparent Kd [4]: 21 nM

UAAAUUUUGUAAGGAUAUACACGAGAUUCAAGUGUAGAAGGUACUUACAUGAGGAUCACCCAUGUAUACAUGGAUCAUAGAUAU
apparent Kd [1]: 305 nM | apparent Kd [2]: 63.9 nM

UAACAUGUCCGAGGAUAUCUGGAAACAUUUUCAAGAGAAGGCGGACAUGAGGAUCACCCAUGUCUCUCCUCAUCAAAUCCAAGU
apparent Kd [3]: 8.9 nM | apparent Kd [4]: 42.3 nM

UAAGUACAUGAGGAUCACCCAUGUUGGAAUAGAGCAGGAUAUGUGCAGAGGGAAAUAAAAACAGAAGGGCUAAGAA
apparent Kd [1]: 45.3 nM | apparent Kd [2]: 28.6 nM

UAAGUUGAGGAGAAGGGAGCACAUGAGGAUCACCCAUGUGGUUCUUUGUGCUCAGGAUAUCCAUGGAGCUCCAACGCGUUCCCG
apparent Kd [3]: 63.1 nM | apparent Kd [4]: 10.3 nM

UAAUAAAACGAUCGGCGAUCCAUACAUGAGGAUCACCCAUGUAGAAGGCACUCUACAAAGUAGAGUGAGGAUAUACGAGAUCGA
apparent Kd [3]: 7.85 nM | apparent Kd [4]: 105 nM

UAAUAAUAAUAAUACCAGUUUACAUGAGGAUCACCCAUGUAUAAGGAUAUGCAGUGGAAUACACUGCAGAAGGUAUACAUCUGG
apparent Kd [3]: 18.8 nM | apparent Kd [4]: 35.9 nM

UAAUAAUUAUGAGGAUAUAUACAACAUGAGGAUCACCCAUGUACCCAUGUAGUAGAAGGCAUAUUUUUAGUUAAUAACACAACU
apparent Kd [1]: 71.3 nM | apparent Kd [2]: 30 nM

UAAUCGUUGCAGAAGGUUAUUAUUAUAUCGUGUCACUUAACAUGAGGAUCACCCAUGUUUUUGAUGAAGGAUAUGCAACGGUAG
apparent Kd [3]: 6.74 nM | apparent Kd [4]: 6.83 nM

UAAUCGUUGCAGAAGGUUAUUAUUUUAUCGUGUCUCUUAACAUGAGGAUCACCCAUGUUUUUGAUGAAGGAUAUGCAACGGUAG
apparent Kd [3]: 7.54 nM | apparent Kd [4]: 7.09 nM

UAAUCGUUGCAGAAGGUUAUUUUUUUAACAAGUCUCUUAACAUGAGGAUCACCCAUGUUUUUGAUGAAGGAUAUGCAACGGUAG
apparent Kd [3]: 5.89 nM | apparent Kd [4]: 6.15 nM

UAAUCUCAGAUAGGAUAUAUAGGAUAACUUAAGACCUAACAUGAGGAUCACCCAUGUGAUUAUUCGUAGAAGGAUCAAUGACCC
apparent Kd [1]: 189 nM | apparent Kd [2]: 200 nM

UAAUCUCAGAUAGGAUAUAUAGGAUGAUUUAAGACUGAACAUGAGGAUCACCCAUGUGAUUAUCUGUAGAAGGAUCAAUUACCC
apparent Kd [1]: 392 nM | apparent Kd [2]: 351 nM

UAAUUAAGUGUGAGGAUAUGCUGGUCCUUGGAUCAGCAGAAGGCACAUGAGGAUCACCCAUGUAAAUUAUUUAU
apparent Kd [3]: 103 nM | apparent Kd [4]: 437 nM

UAAUUAAGUGUGAGGAUAUGCUGGUCCUUGGAUCAGCAGAAGGCACAUGAGGAUCACCCAUGUAAUUUAUAUAU
apparent Kd [3]: 98.2 nM | apparent Kd [4]: 485 nM

UAAUUUAACAAGAAGGCUAACAUGAGGAUCACCCAUGUUGUACAUGGAUAUAGAGGAUAUUGCUAAUAAUUAUUUAUCAUAAUU
apparent Kd [3]: 24.2 nM | apparent Kd [4]: 19.2 nM

UACAUCACGUAAGGAUAUACACGGGUUUCAAGAGUAGAAGGUACAAACAUGAGGAUCACCCAUGUAGACAUGGUUAAUAUUGUA
apparent Kd [1]: 54.3 nM | apparent Kd [2]: 40.6 nM

UACAUGUGAGGAUAUGUACGAAGCCCGGCUGGGCCUCGCAGGCAGAAGGCACAUGAGGAUCACCCAUGUGACCG
apparent Kd [3]: 15.9 nM | apparent Kd [4]: 53.4 nM

UACGCCAGUGAGAAGGCAUGUUCACAUGAGGAUCACCCAUGUAUACUCAUGAGGAUAUCAAAUGCGGACCAAAAUAAAAUUUGA
apparent Kd [1]: 313 nM | apparent Kd [2]: 22.2 nM

UACGUACAGAAGUACGCCGGGUCCAGAAGGGACAUGAGGAUCACCCAUGUACCGUUGAUUGCUUGUCAGGAUAUGGACCCGGCC
apparent Kd [3]: 7.1 nM | apparent Kd [4]: 27.4 nM

UACUCAUGUGAGAAGGGACGUAUCUCCAUGAGGGUAGGGCUAUUAGAGAAGUCAGGAUAUCACAUGAGGAUCACCCAUGUGACG
apparent Kd [3]: 6.92 nM | apparent Kd [4]: 7.02 nM

UACUGGUGUGAGAAGGGACAUAUCUCCAUGAGGGCAGGGCGAUUAGAGAAGUCAGGAUAUCACAUGAGGAUCACCCAUGUGACA
apparent Kd [3]: 8.14 nM | apparent Kd [4]: 8.51 nM

UACUUCCGAGGAUAUACAUGAGGAUCACCCAUGUGCUUCAGCAUCUAAUGAUGCAUGGGUAGAAGGCGGUAGUU
apparent Kd [3]: 58.5 nM | apparent Kd [4]: 68.1 nM

UAGAAGUCAGGAUAUGCAUGGCGGGACUUGCGUCGUGGCGUGCAGAAGGGACAUGAGGAUCACCCAUGUAAAGA
apparent Kd [3]: 56.1 nM | apparent Kd [4]: 53.4 nM

UAGAAUCGAGGAUAUACAUGAGGAUCACCCAUGUGUGGCCAUUUGGUGUGGUCGUCAGGUAGAAGGCGAUUACA
apparent Kd [3]: 160 nM | apparent Kd [4]: 15.6 nM

UAGAAUCGAGGAUAUACAUGAGGAUCACCCAUGUGUUGCCGCAUGAUGUGAUCGUCAGGUAGAAGGCGAUUAUA
apparent Kd [3]: 25.4 nM | apparent Kd [4]: 18.7 nM
